The source of these data is ChEMBL document CHEMBL1122384, “Synthesis and evaluation of 24-(isopropyl[75Se]seleno)chol-5-en-3 beta-ol” (J Med Chem, 1983).

Assay type in all cases: functional
Assay [1] is described as follows: Adrenal/Tissue ratio calculated from percent dose per gram of tissue determined after 1 day intravenous administration from ovaries. The method, boiled down: (§1)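 Female Fischer 344 rats (160–180 g), fed ad libitum. Steroid dissolved in EtOH, formulated in Tween 80–EtOH–saline, 5–10 μCi in 1 mL given into a lateral tail vein under light Et₂O anesthesia. Organs removed 1 day post-injection, rinsed, blotted, weighed and gamma counted, 3 rats per time point. Ratios taken from adrenal vs tissue % dose/g.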

The nature of assay [2]: Adrenal/Tissue ratio calculated from percent dose per gram of tissue determined after 1 day intravenous administration from liver. The method, boiled down:
as §1

The nature of assay [3]: Adrenal/Tissue ratio calculated from percent dose per gram of tissue determined after 1 day intravenous administration from kidney. The method, boiled down:
as §1

Assay [4] is described as follows: Adrenal/Tissue ratio calculated from percent dose per gram of tissue determined after 1 day intravenous administration from blood. The method, boiled down: as §1
Assay [5] in a line: Adrenal/Tissue ratio calculated from percent dose per gram of tissue determined after 1 day intravenous administration from pancreas. The method, boiled down: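 Female Fischer 344 rats (160–180 g), food and water ad libitum, lightly anaesthetized with Et2O. [75Se]-labelled steroid was given in Tween 80–EtOH–saline, 5–10 μCi, by lateral tail-vein injection. Rats were killed by decapitation under Et2O; organs were rinsed, blotted, weighed and gamma-counted. Adrenal/tissue ratio is from % dose/g, mean of three rats per time point.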

Assay [6] can be described thus: Adrenal/Tissue ratio calculated from percent dose per gram of tissue determined after 1 day intravenous administration from spleen. The method, boiled down:
as §1

The nature of assay [7]: Adrenal/Tissue ratio calculated from percent dose per gram of tissue determined after 1 day intravenous administration from lung. The method in brief:
as §1

Regarding `CC(C)CCCC(C)C1CCC2C3CC(CI)C4=C(CCC(O)C4)C3CCC12C` (configuration not stated), the Ratio in assay [1] is 3; in assay [2], 52.2; in assay [3], 107.8; in assay [4], 92.1.
Turning to `CC(C)[Te]CCCC(C)C1CCC2C3CC=C4CC(O)CCC4(C)C3CCC12C` (configuration not stated), the Ratio is listed as 4.9 in assay [1]; 27.1 in assay [2]; 56.2 in assay [3]; 54.8 in assay [4]; 122 in assay [5]; 14 in assay [6]. The Ratio in assay [7] was 18.7.
Take `C[Se]C[C@@H]1CC2C(CCC3(C)C(C(C)CCCC(C)C)CCC23)C2=C1CC(O)CC2` (some centres not stated) [SCINTIDREN]: the Ratio is recorded as 3.2 in assay [1]; 42 in assay [2]; 52.5 in assay [3]; 105 in assay [4]; 27.1 in assay [6]; 28.9 in assay [7].
